# Screens (PubChem)
# aDG glyco act = increases alpha dystroglycan glycosylation | Pro5-aDG cells, alpha-DG glycosylation AlphaScreen (IIH6); 0% Pro5, 100% B10-LARGE cell signal | activation, % at 10 µM | 360,000 compounds, 0.22% hits | AID 624168;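 active = activation of at least 8% versus controls, or a plate z-score of at least 8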;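 also: Pro5 are CHO cells carrying HIG-tagged alpha-DG that lacks glycosylation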
# Beta2AR agonist = human beta-2 adrenergic receptor agonism by FAP. 340,000 compounds, 0.43% hits. Am2.2-beta2AR cells, FAP receptor internalization, flow cytometry. response, % (no concentration beside the values);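 active = response above a set limit, near 3 SD of response in nonfluorescent compounds, cut at about 42% in these data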
# Target sequence (P07550 whole entry, looked up): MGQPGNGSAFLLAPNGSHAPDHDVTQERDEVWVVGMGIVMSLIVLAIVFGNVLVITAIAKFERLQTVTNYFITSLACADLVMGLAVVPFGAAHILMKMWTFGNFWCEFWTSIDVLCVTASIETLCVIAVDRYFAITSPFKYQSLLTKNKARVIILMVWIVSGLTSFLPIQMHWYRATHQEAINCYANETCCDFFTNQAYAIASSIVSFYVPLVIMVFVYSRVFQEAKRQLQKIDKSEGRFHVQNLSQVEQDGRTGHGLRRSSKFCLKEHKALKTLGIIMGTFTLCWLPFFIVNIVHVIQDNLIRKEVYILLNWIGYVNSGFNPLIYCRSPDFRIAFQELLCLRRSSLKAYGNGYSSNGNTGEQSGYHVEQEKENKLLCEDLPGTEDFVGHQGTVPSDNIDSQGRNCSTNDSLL
# H9c2 protect = modulators protecting cardiomyocytes from myocardial damage; 360,000 compounds, 0.63% hits; protection from H2O2 cell death, % at 20 µM; H9c2 cardiomyocytes, H2O2 injury protection, ATPLite, 2 h;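 active = compounds giving at least 50% protection of heart cells from peroxide-induced death in the single-dose screen, raw or plate-pattern-corrected value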;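 also: 0% = DMSO wells with peroxide and 100% = DMSO wells without peroxide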
# UCH37 inh = human UCH37 deubiquitinating enzyme inhibition. Q9Y5K5. purified proteasome/UCH37, Ub-AMC cleavage fluorescence. inhibition, % (concentration not given with the values). 330,000 compounds, 0.33% hits;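 active = mean inhibition over replicate wells above about 20%, limit read from the data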;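 also: 0% = compound-free wells with enzyme and 100% = wells lacking proteasome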
# Target sequence (Q9Y5K5 whole entry, looked up): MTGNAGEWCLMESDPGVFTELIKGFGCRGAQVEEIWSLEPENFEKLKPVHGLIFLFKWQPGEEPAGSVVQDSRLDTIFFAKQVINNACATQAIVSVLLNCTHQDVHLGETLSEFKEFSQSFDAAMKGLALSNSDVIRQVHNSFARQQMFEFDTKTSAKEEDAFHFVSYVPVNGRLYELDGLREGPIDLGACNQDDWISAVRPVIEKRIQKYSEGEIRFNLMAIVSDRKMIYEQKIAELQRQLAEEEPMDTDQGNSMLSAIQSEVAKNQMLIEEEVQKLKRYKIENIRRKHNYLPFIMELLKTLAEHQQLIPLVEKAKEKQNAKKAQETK
#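 Material: Human UCH37 enzyme supplied as purified proteasome complex | Schedule: 30 min preincubation with enzyme, 25 min cleavage at room temperature | Detection: AMC fluorescence 355/460 nm | Measure: % inhibition of Ub-AMC cleavage fluorescence | Controls: Wells without proteasome as full block, compound-free enzyme plus substrate as uninhibited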
# PfG6PD inh = PfG6PD (Plasmodium falciparum) enzyme inhibition; PfGluPho enzyme, NADPH resazurin-diaphorase fluorescence; inhibition, % at 20 µM; 350,000 compounds, 0.78% hits; AID 504690;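 active = inhibition reaching at least a set limit at 20 µM in the primary screen, cut at about 59% in these data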;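 also: 0% = DMSO wells with substrate and 100% = DMSO wells lacking glucose-6-phosphate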
# HKDC1 inh = HKDC1 (human) hexokinase inhibition | Q2TB90 | recombinant HKDC1, G6PDH/diaphorase resazurin coupled fluorescence | inhibition, % at 20 µM | 340,000 compounds, 0.16% hits | AID 493160;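 active = inhibition above about 35% when tested at 20 µM, limit read from the data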;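 also: plate controls were DMSO wells with enzyme for no effect and DMSO wells lacking enzyme for full effect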
#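 Assay system: in-house recombinant HK5 (HKDC1) enzyme. Input: HKDC1 at 5 µg/mL. Medium: Tris pH 8.0 buffer with MgCl2, Tween-20, BSA, BME. Dosing: single 20 µM dose. Schedule: 90 min reaction incubation at room temperature, dark. Signal: resazurin-to-resorufin fluorescence via G6PDH and diaphorase coupling, 525/613 nm. Controls: DMSO-enzyme wells negative, buffer-substituted wells positive.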
# HKDC1 act conf2 = HKDC1 (human) activation, single-dose confirmed. shares compounds with HKDC1 inh. recombinant HKDC1, G6PDH/diaphorase resazurin fluorescence; hits give low values. inhibition, % at 20 µM. 740 compounds, 14% hits. AID 504708;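 active = inhibition at or below a set negative limit, negative inhibition meaning the enzyme was activated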
# An asterisk follows results filed as active; i = inactive; x = no result given. An excerpt weighted towards active compounds, which were near 2.1% of everything screened.
SMILES,aDG glyco act,Beta2AR agonist,H9c2 protect,UCH37 inh,PfG6PD inh,HKDC1 inh,HKDC1 act conf2
CC(C)C(C(=O)O)N1C(=O)/C(=C/C=C/c2ccco2)SC1=S (stereo not given),0.4,-0.9,0.2,5.4,32.1,50.5*,19.0
COc1ccc(C=NNC(=O)CCC(=O)Nc2ccc(Br)cc2)c(OC)c1,x,x,x,3.2,x,x,x
Brc1ccc(-c2ccc(C=NNc3nc4ccccc4[nH]3)o2)cc1,x,x,x,-125.3,x,x,x
c1ccc(Nc2cc(Nc3ccccc3)[nH]n2)cc1,0.2,1.4,-7.6,3.0,31.9,-46.9,-19.6
O=C1OC(c2ccccc2)=N/C1=C/c1cccc(OC(=O)c2cccs2)c1,0.1,0.4,3.1,-7.0,-16.5,39.4*,-8.8
CC(OC(=O)c1ccccc1C(=O)N(C)c1ccccc1)C(=O)Nc1ccc(C(N)=O)cc1 (stereo not given),-0.3,-2.8,2.9,0.9,12.6,-3.1,x
O=C1NN(c2ccc(F)c(Cl)c2)C(=O)/C1=C\c1cccc(OC(=O)c2cccs2)c1,-0.1,1.5,-4.2,8.3,-0.4,43.7*,27.0
CN(c1ccc(C(=O)N2CCN(Cc3ccccc3)CC2)cc1)S(=O)(=O)c1ccccc1,-0.1,3.2,7.6,1.7,-8.1,-75.7,-24.2
CCN1CCN(c2cc3c(nn2)Oc2ccccc2N3C)CC1,0.4,-20.5,1.5,-427.8,-9.4,-43.8,-3.6
O=[N+]([O-])c1cccc(-c2noc3c2-c2nc(Cc4cccc5ccccc45)sc2CC3)c1,-0.1,-5.2,-0.6,0.3,-4.8,-2.0,x
O=C(/C=C/c1ccco1)N1CCN(S(=O)(=O)c2cccs2)CC1,0.2,-6.1,7.6,2.2,45.7,-1.0,x
O=C(CCCCC(=O)Sc1ccccc1)Sc1ccccc1,0.1,10.0,3.4,2.4,-5.9,38.7*,-4.4
O=C(Cc1ccccc1)NN=Cc1ccc(OCC(=O)Nc2ccccc2)cc1,x,x,x,7.5,x,x,x
Cc1ccccc1NC(=O)c1cc(-c2ccco2)nc2ccccc12,-0.1,9.4,1.4,x,13.1,2.4,x
CNC(=S)NN=Cc1c(Cl)cccc1Cl,x,x,x,3.9,x,x,x
O=C(NN=Cc1ccccc1Cl)c1ccncc1,x,x,x,1.7,x,x,x
COc1cc(C=NN=C2CC3CCC2(C)C3(C)C)ccc1O (stereo not given),x,x,x,4.0,x,x,x
Cc1c(O)ccc(C(=O)CN2CCN(c3ccccc3F)CC2)c1O,1.1,12.6,-5.6,3.1,-6.3,-8.0,x
COc1ccc2cc(/C=N/NC(=O)c3c(Cl)cnn3C)c(Cl)nc2c1,0.2,2.8,11.2,x,-4.7,-74.9,-13.0
CCN(CC)S(=O)(=O)c1ccc(N/N=C(\C)c2ccc(OC)cc2O)nc1,0.5,11.8,40.3,x,53.2,30.6,20.0
COc1cc(C=NNC(=O)NC23CC4CC(CC(C4)C2)C3)ccc1O,x,x,x,3.8,x,x,x
O=C(Cn1ccccc1=S)c1ccc(Cl)c(Cl)c1,0.1,-2.0,0.2,5.2,8.8,11.4,x
Cc1cc2nnc(SCC(=O)Nc3cc(S(=O)(=O)N4CCOCC4)ccc3Cl)n2c2ccccc12,0.0,4.7,5.9,4.3,38.6,47.8*,37.4
Cc1ccccc1S(=O)(=O)c1c(C)cc(C)n(CC(C)C)c1=O,0.7,2.6,-14.4,1.9,-12.9,71.5*,-6.4
S=c1[nH]nc(-c2cc(-c3ccccc3)n[nH]2)n1N=C/C=C/c1ccco1,x,x,x,6.8,x,x,x
SMILES,aDG glyco act,Beta2AR agonist,H9c2 protect,UCH37 inh,PfG6PD inh,HKDC1 inh,HKDC1 act conf2
Cc1cc(O)c(C)c(O)c1C=NNC(=O)c1cccnc1,x,x,x,6.7,x,x,x
CCCNC(=O)C(Cc1cccc(C#N)c1)NC(=O)c1ccc(C#N)cc1 (stereo not given),-0.1,-3.9,0.5,0.1,7.5,-7.1,x
CC(=NNC(=O)c1ccncc1)c1ccc(O)cc1O,0.3,3.8,36.7,6.3,-37.9,-40.2,-4.4
COc1ccc2nc(N(CCN(C)C)C(=O)c3ccc4ncsc4c3)sc2c1,0.0,x,17.1,x,34.0,x,x
CCc1ccc(S(=O)(=O)/N=C2/C=C(Sc3ncn[nH]3)C(=O)c3ccccc32)cc1,-0.3,55.1*,-21.3,x,106.7*,71.3*,73.0
O=C(CSc1nnc(SCc2ccccc2)s1)NN=Cc1c[nH]c2ccccc12,x,x,x,1.9,x,x,x
Cc1cc(C(=O)NN=Cc2c(C)nn(-c3ccccc3)c2C)n[nH]1,x,x,x,3.9,x,x,x
COc1cc(C=NNC(=O)c2cccnc2)ccc1OS(=O)(=O)c1ccc(C)cc1,x,x,x,5.4,x,x,x
Cc1ccc2c(c1C)-c1c(ccc(C)c1C)C(=O)C2=O,0.4,13.8,-16.4,x,40.0,38.0*,11.6
Cc1c(C)c(C)c(CON=Cc2cccs2)c(C)c1C,x,x,x,2.1,x,x,x
C(=NNc1nc(N2CCCCCC2)nc(N2CCCCCC2)n1)c1ccccc1,x,x,x,3.7,x,x,x
CC(=NNC(=S)N1CC2CCC(CC2)C1)c1cccc(C)n1,-0.1,-5.1,8.4,x,12.8,-46.5,-51.9*
N#C/C(=C(/O)CCl)c1nc2c(s1)CCc1ccccc1-2,0.0,4.4,-1.3,5.3,41.2,43.5*,46.1
CCCCCCCCn1c2c(c(=N)c3ccccc31)CCC2,4.5,7.8,-23.4,0.9,-1.6,-11.5,x
COc1ccc(C=NNC(=O)C(=O)NCc2cccnc2)cc1OC,x,x,x,5.7,x,x,x
CCC1(c2ccccc2)CN(C)C1=O (stereo not given),-0.1,x,5.1,x,0.6,x,x
COc1ccccc1N1CC(C(=O)NCCC2=CCCCC2)CC1=O (stereo not given),-0.1,-1.3,-3.4,0.2,12.8,-7.7,x
CN(CC(=O)N1CCN(c2cccc(Cl)c2)CC1)S(=O)(=O)c1cnc[nH]1,-0.1,-10.1,2.1,4.0,10.8,-10.5,x
CC(=NNC(=O)c1cccc(S(=O)(=O)N2CCCCC2)c1)c1ccc(C)o1,x,x,x,3.6,x,x,x
Cc1ccc(/C=C(\C#N)C(=O)NCC2CCCO2)o1 (stereo not given),-0.2,0.7,17.2,13.2,4.2,11.0,x
Cc1ccc(C(=O)NNC(=S)NC(=O)COc2ccccc2)cc1,0.0,1.6,23.3,-124.8,-24.6,-13.6,x
Cc1ccc(-c2cn3cccnc3n2)cc1NC(=O)c1ccc(Br)o1,-0.1,0.1,11.7,i,-6.9,-0.7,x
C=CCn1nc([N+](=O)[O-])nc1Sc1cccc2cccnc12,-0.5,10.9,4.6,-0.2,37.6,-46.5,-52.4*
C/C(=N\NC(=O)c1cc(-c2cccnc2)nc2ccccc12)c1ccc(O)cc1O,0.5,-2.6,51.6*,x,-28.9,-40.0,-2.6
O=C(N/N=C1/C(=O)c2cccc3cccc1c23)c1ccc(Cl)cc1,0.1,8.2,5.3,x,26.4,43.5*,-1.5
O=C(N/N=C/c1ccc(-c2ccc(S(=O)(=O)Nc3ncccn3)cc2)o1)c1cc2ccccc2cc1O,0.1,-1.0,10.9,x,-52.6,33.4,-22.2
CSc1nc(N(C)CCO)c2sc3nc(-c4ccco4)c4c(c3c2n1)CCC4,0.0,-4.1,-1.6,-10.0,10.9,47.0*,-18.4
COc1ccc(-c2nc3c(C(=O)NCCN(C)C)cccc3c3ccccc23)cc1,3.0,-1.6,-19.2,x,47.0,39.5*,37.4
COc1ccc(CC(=O)NN=C(C)c2cccnc2)cc1,x,x,x,1.3,x,x,x
O=C(NCc1ccncc1)Nc1cccc([N+](=O)[O-])c1,0.1,2.0,-1.0,0.0,-8.2,-4.0,x
